The source made the active and inactive calls.

We go through 45 molecules from ChEMBL document CHEMBL1955761, “Privileged scaffolds or promiscuous binders: a comparative study on rhodanines and related heterocycles in medicinal chemistry” (J Med Chem, 2012).

For test [1], the system named is Dengue virus. Briefly: Inhibition of Dengue virus NS2B-NS3 protease using Abz-NleKRRS-3-(NO2)Y as substrate at 50 uM preincubated for 15 mins measured every sec for 15 mins by fluorimetric analysis.
The target in test [2] is Prothrombin (Bos taurus) (UniProt P00735). Briefly: Inhibition of bovine plasma thrombin using Boc-Val-Pro-Arg-AMC as substrate at 25 uM preincubated for 15 mins measured after 10 mins by fluorimetric assay. The method in brief: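 Purchased bovine plasma thrombin at 10 nM final, preincubated 15 min with 25 μM inhibitor; reaction started with 50 μM substrate. Buffer 50 mM Tris-HCl pH 7.5, 150 mM NaCl, 0.05% Tween 20. Triplicate, averaged.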

In test [3] the test system is Escherichia coli. The test can be described thus: Inhibition of Escherichia coli MurA using PEP as substrate assessed as inorganic phosphate release at 25 uM preincubated for 10 mins measured after 60 mins […].
The subject of test [4] is Escherichia coli. Briefly: Inhibition of Escherichia coli MetAP at 10 uM after 15 mins by fluorescence analysis.

With `O=C1CNC(=O)N1`, the inhibition entry in test [1], in test [2], in test [3] and in test [4] was “inactive” throughout.
With `CCCCC/C=C1\SC(=S)NC1=O`, the inhibition (commonly the change of the read-out against control, counted positive when it falls) in test [1] was determined as 35%; in test [2], 18%; in test [3] it was 14%; in test [4] it was 21%.
In the same order, the values of `O=C1NC(=S)N/C1=C\c1cnc[nH]1` are 29%, 30%, 57% and 83%.
In the same order, the values of `O=C1NC(=S)NC1Cc1cccs1` (stereo not given) are “inactive”, “inactive”, “inactive” and “inactive”.
In the same order, the values of `O=C1NC(=S)N/C1=C\c1cccc(O)c1` are 28%, 12%, 21% and 15%.
In the case of `O=C1NC(=S)N/C1=C\c1ccccc1`, the inhibition in test [1] turned out to be 35%; in test [2], 17%; in test [4], 12%. In addition, the inhibition entry in test [3] was “inactive”.
For `O=C1NC(=O)C(Cc2ccc(O)c(O)c2)N1` (stereo not given) the same measures were “inactive”, “inactive”, 84% and 79%.
For `O=C1NC(=O)/C(=C/c2ccc(Cl)cc2Cl)S1` the same measures were 13%, 28%, “inactive” and “inactive”.
For `O=C1NC(=O)/C(=C/C2CCCCC2)S1` the same measures were 25%, “inactive”, “inactive” and “inactive”.
As for `O=C1NC(=O)/C(=C/C=C/c2ccco2)S1`, in test [1], the inhibition result is “inactive”. Also, the inhibition in test [2] worked out at 24%; in test [3], 24%; in test [4], 12%.
Consider `O=C1NC(=S)N/C1=C\c1ccccn1`, for which the inhibition is 47% in test [1], 38% in test [2], 13% in test [3] and 95% in test [4].
With `O=C1NC(=S)S/C1=C\C=C\c1ccco1`, the inhibition came to 26% in test [1], 28% in test [2], 94% in test [3] and 14% in test [4].
As to `COc1ccc(/C=C2\SC(=O)NC2=O)cc1`, the inhibition in test [1] came out at 19%; in test [2] it was 32%; in test [3], 84%; in test [4] it was 11%.
For the molecule `O=C1NC(=O)[C@H](Cc2c[nH]c3ccccc23)N1`, the inhibition result in test [1], in test [2] and in test [3] was “inactive” each time. Further, in test [4], the inhibition was determined as 19%.
With `O=C1CSC(=O)N1`, the inhibition in test [1] stood at 13%. Further, the inhibition entry in test [2], in test [3] and in test [4] was “inactive” each time.
With `O=C1NC(=O)/C(=C/c2ccc([N+](=O)[O-])cc2)S1`, the inhibition result in test [1], in test [2] and in test [3] was “inactive” each time. The same molecule yielded an inhibition in test [4] of 13%.
As for `Cn1cc(/C=C2\NC(=O)NC2=O)c2ccccc21`, the figures for the inhibition in test [1] and in test [2] were 34% and 20%, respectively. The inhibition result in test [3] and in test [4] was “inactive” in each case.
In the case of `COc1ccccc1/C=C1\SC(=O)NC1=O`, the inhibition amounted to 17% in test [1], 11% in test [2], 25% in test [3] and 10% in test [4].
With `O=C1NC(=O)C(Cc2cccs2)N1` (stereo not given), the inhibition entry in test [1], in test [2], in test [3] and in test [4] was “inactive” throughout.
Take `Cc1ccc(/C=C2\SC(O)=NC2=O)cc1`: the inhibition is 17% in test [1] and 18% in test [2]. Also, the inhibition result in test [3] and in test [4] was “inactive” each time.
As for `COc1cc(/C=C2\SC(=S)NC2=O)ccc1O`, the inhibition in test [1] turned out to be 42%; in test [2] it was 32%; in test [3] it was 66%; in test [4], 12%.
In test [1], `CC(=O)n1cc(/C=C2\SC(=O)NC2=O)c2ccccc21` registered an inhibition of 11%. In addition, the inhibition entry in test [2], in test [3] and in test [4] was “inactive” each time.
Regarding `O=C1NC(=O)/C(=C/c2cccs2)S1`, the inhibition was found to be 11% in test [1], 24% in test [2], 30% in test [3] and 11% in test [4].
Regarding `COc1ccc(/C=C/C=C2\NC(=S)NC2=O)cc1`, the inhibition in test [1] was determined as 13%; in test [2], 18%; in test [3], 48%; in test [4] it was 27%.
For the molecule `O=C1NC(=S)S/C1=C\c1ccco1`, the values for the inhibition in test [1], in test [2] and in test [3] were 52%, 25% and 17%, respectively. The inhibition entry in test [4] is “inactive”.
Take `O=C1NC(=S)S/C1=C\c1ccc([N+](=O)[O-])cc1`: the inhibition amounted to 46% in test [1], 25% in test [2], 65% in test [3] and 11% in test [4].
For `O=C1NC(=S)N/C1=C\c1cccs1` the same measures were 48%, 16%, “inactive” and “inactive”.
As to `COc1cc(/C=C2\NC(=O)NC2=O)ccc1O`, the inhibition in test [1] was 13%; in test [3], 17%. Further, the inhibition result in test [2] and in test [4] was “inactive” in each case.
Take `O=C1NC(=O)/C(=C/c2ccccn2)S1`: the inhibition came to 15% in test [1], 29% in test [2] and 12% in test [4]. For the same molecule, in test [3], the inhibition entry is “inactive”.
For `O=C1NC(=S)S/C1=C\c1cccs1` the same measures were 44%, 18%, “inactive” and “inactive”.
For `O=C1NC(=S)N/C1=C\c1ccc(O)c(O)c1`, the inhibition in test [1] came to 36%; in test [2], 23%; in test [3] it was 46%; in test [4], 86%.
In the same order, the values of `CC(=O)n1cc(/C=C2\SC(=S)NC2=O)c2ccccc21` are 46%, 31%, 18% and “inactive”.
In the same order, the values of `C/C(=C1/SC(=S)NC1=O)c1ccccc1` are 23%, 19%, 33% and “inactive”.
In the same order, the values of `O=C1NC(=S)S/C1=C\c1ccc(Cl)cc1Cl` are 46%, 23%, 15% and “inactive”.
For `O=C1NC(=S)NC1Cc1ccc(O)c(O)c1` (stereo not given), the inhibition turned out to be 15% in test [1], 63% in test [3] and 73% in test [4]. In addition, the inhibition result in test [2] was “inactive”.
For `O=C1NC(=O)/C(=C/c2ccccc2)S1` the same measures were 25%, “inactive”, “inactive” and 15%.
For `O=C1NC(=S)N/C1=C\c1ccc(Cl)cc1Cl` the same measures were 41%, 22%, 15% and 20%.
In the same order, the values of `O=C1NC(=S)N/C1=C\c1cc2ccccc2[nH]1` are 44%, 15%, “inactive” and 23%.
On to `O=C1NC(=S)S/C1=C\c1cc(Br)cs1`, for which the inhibition in test [1] is 47%; in test [2], 21%; in test [3], 18%. Also, the inhibition entry in test [4] is “inactive”.
For `O=C1NC(=O)/C(=C/c2c[nH]c3ccccc23)S1`, the figures for the inhibition in test [1], in test [2] and in test [4] were 26%, 23% and 10%, respectively. The inhibition result in test [3] is “inactive”.
For `CC(=O)n1cc(/C=C2\NC(=S)NC2=O)c2ccccc21` the same measures were 43%, 11%, 15% and 13%.
With `O=C1NC(=S)N/C1=C1/CCOc2ccccc21`, the inhibition in test [1] turned out to be 43%; in test [2], 18%; in test [3], 43%; in test [4], 28%.
As for `CN(C)c1ccc(/C=C2\SC(=O)NC2=O)cc1`, the inhibition in test [1] was found to be 20%; in test [2], 11%; in test [4], 13%. For the same molecule, in test [3], the inhibition result was “inactive”.
As for `COc1ccc(/C=C2\SC(=S)NC2=O)cc1OC`, the inhibition in test [1] is 50%; in test [2], 29%. The inhibition entry in test [3] and in test [4] was “inactive” throughout.
For the molecule `O=C1NC(=S)N/C1=C\c1sccc1Cl`, the inhibition amounted to 46% in test [1], 19% in test [2] and 19% in test [3]. In test [4], the inhibition result is “inactive”.
